Source: ChEMBL document CHEMBL3627653, “Synthesis and biological evaluation of spiro[cyclopropane-1,3'-indolin]-2'-ones as potential anticancer agents” (Bioorg Med Chem Lett, 2015)
Active and inactive are the calls of the source. No cut-off for these calls is given here.

Assays:
MCF7 [1] = assay: Anticancer activity against human MCF7 cells; format: functional
Procedure, shortened: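 Human MCF-7 breast cancer cells exposed to compound for 48 h. The IC50 (50% inhibitory concentration) is reported as the average of three individual experiments.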

A549 = assay: Anticancer activity against human A549 cells assessed as reduction in cell viability incubated for 48 hrs by MTT assay; format: functional, cell-based; conditions: A549, 48 h
DU-145 [2] = assay: Induction of cell cycle arrest in human DU145 cells assessed as accumulation at subG1 phase at 1.5 uM incubated for 48 hrs by propidium iodide staining based flow cytometry (reference value: 9.12%); format: functional
DU-145 [3] = assay: Induction of apoptosis in human DU145 cells assessed as early apoptotic cells level at 3 uM incubated for 48 hrs by Annexin V-FITC and propidium iodide staining based flow cytometry (reference value: 4.73%); format: functional
DU-145 [4] = assay: Reduction in mitochondrial membrane potential in human DU145 cells assessed as cell level at Q1-lower right quadrant at 1.5 uM incubated for 48 hrs by JC1 dye staining based flow cytometry (reference value: 3.1%); format: functional; set-up: scale not given: the % may be the effect or the level left
Procedure, shortened: (§1)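 After 48 h exposure at 1.5 or 3 μM, DU-145 cells were stained with JC-1 to track loss of mitochondrial membrane potential (ΔΨm) and read on a FACScan flow cytometer. Untreated control and nocodazole (1.5 μM) were run alongside.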

DU-145 [5] = assay: Reduction in mitochondrial membrane potential in human DU145 cells assessed as cell level at Q1-upper right quadrant at 1.5 uM incubated for 48 hrs by JC1 dye staining based flow cytometry (reference value: 95.1%); format: functional; set-up: scale not given: the % may be the effect or the level left; procedure, shortened: as §1
DU-145 [6] = assay: Reduction in mitochondrial membrane potential in human DU145 cells assessed as cell level at Q1-upper left quadrant at 1.5 uM incubated for 48 hrs by JC1 dye staining based flow cytometry (reference value: 1.6%); format: functional; set-up: scale not given: the % may be the effect or the level left; procedure, shortened: as §1
DU-145 [7] = assay: Induction of cell cycle arrest in human DU145 cells assessed as accumulation at G0/G1 phase at 1.5 uM incubated for 48 hrs by propidium iodide staining based flow cytometry (reference value: 79.81%); format: functional
DU-145 [8] = assay: Induction of apoptosis in human DU145 cells assessed as late apoptotic cells level at 1.5 uM incubated for 48 hrs by Annexin V-FITC and propidium iodide staining based flow cytometry (reference value: 3.83%); format: functional
DU-145 [9] = assay: Induction of apoptosis in human DU145 cells assessed as viable cells level at 3 uM incubated for 48 hrs by Annexin V-FITC and propidium iodide staining based flow cytometry (reference value: 87.88%); format: functional
DU-145 [10] = assay: Induction of cell cycle arrest in human DU145 cells assessed as accumulation at S phase at 3 uM incubated for 48 hrs by propidium iodide staining based flow cytometry (reference value: 1.74%); format: functional
DU-145 [11] = assay: Induction of apoptosis in human DU145 cells assessed as necrotic cells level at 1.5 uM incubated for 48 hrs by Annexin V-FITC and propidium iodide staining based flow cytometry (reference value: 3.56%); format: functional
HEK293 = assay: Cytotoxic activity against human HEK293 cells assessed as reduction in cell viability incubated for 48 hrs by MTT assay; format: cell-based; conditions: HEK293, 48 h
DU-145 [12] = assay: Induction of cell cycle arrest in human DU145 cells assessed as accumulation at G2/M phase at 3 uM incubated for 48 hrs by propidium iodide staining based flow cytometry (reference value: 6.51%); format: functional
DU-145 [13] = assay: Induction of cell cycle arrest in human DU145 cells assessed as accumulation at G2/M phase at 1.5 uM incubated for 48 hrs by propidium iodide staining based flow cytometry (reference value: 6.51%); format: functional
DU-145 [14] = assay: Induction of apoptosis in human DU145 cells assessed as early apoptotic cells level at 1.5 uM incubated for 48 hrs by Annexin V-FITC and propidium iodide staining based flow cytometry (reference value: 4.73%); format: functional
DU-145 [15] = assay: Reduction in mitochondrial membrane potential in human DU145 cells assessed as cell level at Q1-lower left quadrant at 3 uM incubated for 48 hrs by JC1 dye staining based flow cytometry (reference value: 0.1%); format: functional; set-up: scale not given: the % may be the effect or the level left; procedure, shortened: as §1
DU-145 [16] = assay: Induction of apoptosis in human DU145 cells assessed as necrotic cells level at 3 uM incubated for 48 hrs by Annexin V-FITC and propidium iodide staining based flow cytometry (reference value: 3.56%); format: functional
DU-145 [17] = assay: Anticancer activity against human DU145 cells assessed as reduction in cell viability incubated for 48 hrs by MTT assay; format: functional, cell-based; conditions: DU-145, 48 h
DU-145 [18] = assay: Induction of cell cycle arrest in human DU145 cells assessed as accumulation at S phase at 1.5 uM incubated for 48 hrs by propidium iodide staining based flow cytometry (reference value: 1.74%); format: functional
DU-145 [19] = assay: Reduction in mitochondrial membrane potential in human DU145 cells assessed as cell level at Q1-lower left quadrant at 1.5 uM incubated for 48 hrs by JC1 dye staining based flow cytometry (reference value: 0.1%); format: functional; set-up: scale not given: the % may be the effect or the level left; procedure, shortened: as §1
DU-145 [20] = assay: Reduction in mitochondrial membrane potential in human DU145 cells assessed as cell level at Q1-lower right quadrant at 3 uM incubated for 48 hrs by JC1 dye staining based flow cytometry (reference value: 3.1%); format: functional; set-up: scale not given: the % may be the effect or the level left; procedure, shortened: as §1
MCF7 [21] = assay: Anticancer activity against human MCF7 cells assessed as reduction in cell viability incubated for 48 hrs by MTT assay; format: functional, cell-based; conditions: MCF7, 48 h
DU-145 [22] = assay: Induction of apoptosis in human DU145 cells assessed as late apoptotic cells level at 3 uM incubated for 48 hrs by Annexin V-FITC and propidium iodide staining based flow cytometry (reference value: 3.83%); format: functional
DU-145 [23] = assay: Induction of cell cycle arrest in human DU145 cells assessed as accumulation at subG1 phase at 3 uM incubated for 48 hrs by propidium iodide staining based flow cytometry (reference value: 9.12%); format: functional
DU-145 [24] = assay: Induction of cell cycle arrest in human DU145 cells assessed as accumulation at G0/G1 phase at 3 uM incubated for 48 hrs by propidium iodide staining based flow cytometry (reference value: 79.81%); format: functional
DU-145 [25] = assay: Reduction in mitochondrial membrane potential in human DU145 cells at 1.5 uM incubated for 48 hrs by JC1 dye staining based flow cytometry; format: functional, cell-based; procedure, shortened: as §1
DU-145 [26] = assay: Induction of apoptosis in human DU145 cells assessed as viable cells level at 1.5 uM incubated for 48 hrs by Annexin V-FITC and propidium iodide staining based flow cytometry (reference value: 87.88%); format: functional
DU-145 [27] = assay: Reduction in mitochondrial membrane potential in human DU145 cells assessed as cell level at Q1-upper left quadrant at 3 uM incubated for 48 hrs by JC1 dye staining based flow cytometry (reference value: 1.6%); format: functional; set-up: scale not given: the % may be the effect or the level left; procedure, shortened: as §1
HT-29 = assay: Anticancer activity against human HT-29 cells assessed as reduction in cell viability incubated for 48 hrs by MTT assay; format: functional, cell-based; conditions: HT-29, 48 h
DU-145 [28] = assay: Reduction in mitochondrial membrane potential in human DU145 cells assessed as cell level at Q1-upper right quadrant at 3 uM incubated for 48 hrs by JC1 dye staining based flow cytometry (reference value: 95.1%); format: functional; set-up: scale not given: the % may be the effect or the level left; procedure, shortened: as §1
DU-145 [29] = assay: Induction of apoptosis in human DU145 cells assessed as increase in caspase-3 levels level at 1.5 and 3 uM incubated for 48 hrs by ELISA method; format: functional
Procedure, shortened: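 Caspase-3 levels measured in DU-145 cells after 48 h treatment at 1.5 and 3 μM and expressed relative to untreated control. Data are mean ± SD of two experiments each run in triplicate; significance set at P < 0.005 versus control.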

DU-145 [30] = assay: Reduction in mitochondrial membrane potential in human DU145 cells at 3 uM incubated for 48 hrs by JC1 dye staining based flow cytometry; format: functional, cell-based; procedure, shortened: as §1
HeLa = assay: Anticancer activity against human HeLa cells assessed as reduction in cell viability incubated for 48 hrs by MTT assay; format: functional, cell-based
DU-145 [31] = assay: Anticancer activity against human DU145 cells; format: functional, cell-based

Row | Compound | GI50 (MCF7 [1]) | IC50 (A549) | Activity (DU-145 [2]) | Activity (DU-145 [3]) | Activity (DU-145 [4]) | Activity (DU-145 [5]) | Activity (DU-145 [6]) | Activity (DU-145 [7]) | Activity (DU-145 [8]) | Activity (DU-145 [11]) | Activity (DU-145 [13]) | Activity (DU-145 [14]) | IC50 (DU-145 [17]) | Activity (DU-145 [18]) | Activity (DU-145 [19]) | IC50 (MCF7 [21]) | Activity (DU-145 [25]) | Activity (DU-145 [26]) | IC50 (HT-29) | IC50 (HeLa) | other results
1 | CC(=O)N1C(=O)[C@]2(Sc3ncccc3C(=O)N2c2ccccc2)c2cc(Br)ccc21 | 2.13 µM |  |  |  |  |  |  |  |  |  |  |  |  |  |  |  |  |  |  |  | 
2 | CCOC(=O)[C@H]1[C@H](C(=O)c2ccc(C)cc2)C12C(=O)Nc1ccc(Br)cc12 (relative stereo) |  | 4.56 µM | 8.8% | 22.98% | 7.5% | 88.1% | 3.1% | 1.35% | 66.31% | 3.41% | 2.1% | 57.28% | 1.86 µM | 26.17% | 1.1% | 3.63 µM | Active | 2.74% | 1.87 µM | 16.1 µM | Activity (DU-145 [9]): 17%; Activity (DU-145 [10]): 64.01%; IC50 (HEK293): 79.4 µM; Activity (DU-145 [12]): 3.16%; Activity (DU-145 [15]): 1.8%; Activity (DU-145 [16]): 11.5%; Activity (DU-145 [20]): 12%; Activity (DU-145 [22]): 18.78%; Activity (DU-145 [23]): 85.57%; Activity (DU-145 [24]): 3.4%; Activity (DU-145 [27]): 2.1%; Activity (DU-145 [28]): 84.1%; fold change (FC) (DU-145 [29]): 2; Activity (DU-145 [30]): Active
3 | CN1O[C@@]2(C[C@@H]1c1ccccc1)C(=O)Nc1ccccc12 | 2.6 µM |  |  |  |  |  |  |  |  |  |  |  |  |  |  |  |  |  |  |  | 
4 | CCOC(=O)[C@H]1[C@H](C(=O)c2ccccc2)C12C(=O)Nc1ccccc12 (relative stereo) |  | 5.12 µM | 7.77% | 22.15% | 6.6% | 89.7% | 2.9% | 2.11% | 78.52% | 0.62% | 2.27% | 56.01% | 2.08 µM | 16.58% | 0.8% | 3.98 µM | Active | 4.19% | 3.89 µM | 7.5 µM | Activity (DU-145 [9]): 17.66%; Activity (DU-145 [10]): 70.57%; IC50 (DU-145 [31]): 2.08 µM; IC50 (HEK293): 64.6 µM; Activity (DU-145 [12]): 8.93%; Activity (DU-145 [15]): 1.6%; Activity (DU-145 [16]): 10.74%; Activity (DU-145 [20]): 11.1%; Activity (DU-145 [22]): 10.12%; Activity (DU-145 [23]): 84.93%; Activity (DU-145 [24]): 4.03%; Activity (DU-145 [27]): 2.2%; Activity (DU-145 [28]): 85.1%; fold change (FC) (DU-145 [29]): 2; Activity (DU-145 [30]): Active
5 | COC(=O)Nc1nc2cc(C(=O)c3cccs3)ccc2[nH]1 [NOCODAZOLE] |  |  | 9.25% |  | 8.3% | 87.5% | 2.8% | 57.63% | 5.35% | 3.92% | 26.59% | 9.52% |  | 5.61% | 1.4% |  | Active | 81.21% |  |  | 
6 | CCOC(=O)[C@H]1[C@H](C(=O)OCC)C12C(=O)Nc1ccc(Cl)cc12 (relative stereo) |  | 29 µM |  |  |  |  |  |  |  |  |  |  | 19.9 µM |  |  | 24 µM |  |  | 22.9 µM | 25.1 µM | 
